Measured values reported in publication PMC11268778 (International Journal of Nanomedicine, 2024).

Experiments:
Encapsulation = assay type: physicochemical; details: estimated from FITC signals of supernatants of broken minus un-broken NPs
Outline: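 PLGA (5 mg/mL in acetonitrile) containing FITC-labelled peptide was injected at 2 mL/min into 0.1% PVA and stirred 48 h. Particles were washed three times (15,000 rpm, 10 min) and freeze-dried. 1 mg NPs was disrupted in 50% DMSO/0.5% SDS/0.1 M NaOH for 1 h. FITC was read at 488/520 nm against a free-peptide calibration line. Surface-adsorbed fraction = broken minus unbroken supernatant signal. Triplicate.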

[1] = In vitro release from PLGA-NPs; assay type: physicochemical; details: 1 mg NPs in 1.5 mL PBS pH 7.2, 37 °C, FITC fluorescence, triplicate

peptide adsorbed on the external surface of NPs (Encapsulation) | peptide released from PLGA-NPs at 0.5 h [1] [%] | Substance
~ 63% | – | βAla-G-βAla-QL-PEG-AAFAARA [Ctrl PEG]
– | 100 | βAla-G-βAla-QL-PEG-AAFAARAV [Ctrl PEG-Val]
